Test results from ChEMBL document CHEMBL2440064, “Synthesis and biological evaluation of 2-amino-5-aryl-3-benzylthiopyridine scaffold based potent c-Met inhibitors” (Bioorg Med Chem, 2013).
The source made the active and inactive calls. No cut-off for these calls is given here.

Assays:
[1] = target: T1, Hepatocyte growth factor receptor (Homo sapiens, UniProt P08581); test: Inhibition of c-Met in gefitinib-resistant human HCC827 cells assessed as inhibition of AKT phosphorylation at 0.5 uM after 2 hrs by Western blotting analysis; type: cell-based
Method in brief: (§1)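 Cells grown to exponential phase, treated with compound 2 h at 37°C, lysed in 1× SDS sample buffer, resolved on 10% SDS-PAGE and transferred to nitrocellulose for immunoblotting.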

[2] = target: T1, Hepatocyte growth factor receptor; test: Inhibition of c-Met in gefitinib-resistant human HCC827 cells assessed as inhibition of p44/42 phosphorylation at 0.5 uM after 2 hrs by Western blotting analysis; type: cell-based; method in brief: as §1
[3] = target: T1, Hepatocyte growth factor receptor; test: Inhibition of c-Met phosphorylation in gefitinib-resistant human HCC827 cells at 0.5 uM after 2 hrs by Western blotting analysis; type: cell-based; method in brief: as §1
[4] = target: T1, Hepatocyte growth factor receptor; test: Inhibition of c-Met (unknown origin) using poly (Glu, Tyr) 4:1 as substrate at 10 uM after 60 mins by ELISA
Method in brief: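 ELISA on wells precoated with 20 µg/mL poly(Glu,Tyr)4:1. Purified kinase with 10 µmol/L ATP in 50 mM HEPES pH 7.4, 50 mM MgCl₂, 0.5 mM MnCl₂, 0.2 mM Na₃VO₄, 1 mM DTT; 1% DMSO vehicle. 60 min at 37°C. Phosphotyrosine detected with PY99 antibody, then HRP anti-mouse IgG and o-phenylenediamine/H₂O₂, A490. Inhibition = [1−(A490/A490 control)]×100%; IC50 from curves.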

[5] = target: T1, Hepatocyte growth factor receptor; test: Inhibition of c-Met (unknown origin) using poly (Glu, Tyr) 4:1 as substrate after 60 mins by ELISA
NIH3T3 = test: Antitumor activity against mouse NIH/3T3 cells expressing TPR/Met allografted in mouse assessed as tumor growth inhibition at 50 mg/kg, po qd administered for 2 weeks measured twice per week relative to vehicle-treated control; type: functional; settings: NIH3T3, 336 h, read-out: TGI
Method in brief: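 Tumor fragments (1 mm³) implanted s.c. in right flank of nude mice by trocar. Randomized at 100–150 mm³ tumor volume. Dosed orally 7 days/week for 2 weeks; vehicle controls. Calipers twice weekly; TV = length×width²/2. Inhibition = 100%×{1−[(T day14−T day0)/(C day14−C day0)]}. n = 6/group, Student's t-test.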

[6] = Antiproliferative activity against human EBC1 cells after 72 hrs; settings: EBC-1, 72 h
HCT-116 = test: Antiproliferative activity against human HCT116 cells after 72 hrs; settings: HCT-116, 72 h
SK-MEL-28 = test: Antiproliferative activity against human SK-MEL-28 cells after 72 hrs; settings: SK-MEL-28, 72 h
NCI-H441 = test: Antiproliferative activity against human NCI-H441 cells after 72 hrs; settings: NCI-H441, 72 h
MDA-MB-231 = test: Antiproliferative activity against human MDA-MB-231 cells after 72 hrs; settings: MDA-MB-231, 72 h
SNU-5 = test: Antiproliferative activity against human SNU5 cells after 72 hrs; settings: SNU-5, 72 h
NCI-H661 = test: Antiproliferative activity against human NCI-H661 cells after 72 hrs; settings: NCI-H661, 72 h
MKN-45 = test: Antiproliferative activity against human MKN45 cells after 72 hrs; settings: MKN-45, 72 h
MCF7 = test: Antiproliferative activity against human MCF7 cells after 72 hrs; settings: MCF7, 72 h
SK-OV-3 = test: Antiproliferative activity against human SKOV3 cells after 72 hrs; settings: SK-OV-3, 72 h

T1 sequence (P08581 whole entry): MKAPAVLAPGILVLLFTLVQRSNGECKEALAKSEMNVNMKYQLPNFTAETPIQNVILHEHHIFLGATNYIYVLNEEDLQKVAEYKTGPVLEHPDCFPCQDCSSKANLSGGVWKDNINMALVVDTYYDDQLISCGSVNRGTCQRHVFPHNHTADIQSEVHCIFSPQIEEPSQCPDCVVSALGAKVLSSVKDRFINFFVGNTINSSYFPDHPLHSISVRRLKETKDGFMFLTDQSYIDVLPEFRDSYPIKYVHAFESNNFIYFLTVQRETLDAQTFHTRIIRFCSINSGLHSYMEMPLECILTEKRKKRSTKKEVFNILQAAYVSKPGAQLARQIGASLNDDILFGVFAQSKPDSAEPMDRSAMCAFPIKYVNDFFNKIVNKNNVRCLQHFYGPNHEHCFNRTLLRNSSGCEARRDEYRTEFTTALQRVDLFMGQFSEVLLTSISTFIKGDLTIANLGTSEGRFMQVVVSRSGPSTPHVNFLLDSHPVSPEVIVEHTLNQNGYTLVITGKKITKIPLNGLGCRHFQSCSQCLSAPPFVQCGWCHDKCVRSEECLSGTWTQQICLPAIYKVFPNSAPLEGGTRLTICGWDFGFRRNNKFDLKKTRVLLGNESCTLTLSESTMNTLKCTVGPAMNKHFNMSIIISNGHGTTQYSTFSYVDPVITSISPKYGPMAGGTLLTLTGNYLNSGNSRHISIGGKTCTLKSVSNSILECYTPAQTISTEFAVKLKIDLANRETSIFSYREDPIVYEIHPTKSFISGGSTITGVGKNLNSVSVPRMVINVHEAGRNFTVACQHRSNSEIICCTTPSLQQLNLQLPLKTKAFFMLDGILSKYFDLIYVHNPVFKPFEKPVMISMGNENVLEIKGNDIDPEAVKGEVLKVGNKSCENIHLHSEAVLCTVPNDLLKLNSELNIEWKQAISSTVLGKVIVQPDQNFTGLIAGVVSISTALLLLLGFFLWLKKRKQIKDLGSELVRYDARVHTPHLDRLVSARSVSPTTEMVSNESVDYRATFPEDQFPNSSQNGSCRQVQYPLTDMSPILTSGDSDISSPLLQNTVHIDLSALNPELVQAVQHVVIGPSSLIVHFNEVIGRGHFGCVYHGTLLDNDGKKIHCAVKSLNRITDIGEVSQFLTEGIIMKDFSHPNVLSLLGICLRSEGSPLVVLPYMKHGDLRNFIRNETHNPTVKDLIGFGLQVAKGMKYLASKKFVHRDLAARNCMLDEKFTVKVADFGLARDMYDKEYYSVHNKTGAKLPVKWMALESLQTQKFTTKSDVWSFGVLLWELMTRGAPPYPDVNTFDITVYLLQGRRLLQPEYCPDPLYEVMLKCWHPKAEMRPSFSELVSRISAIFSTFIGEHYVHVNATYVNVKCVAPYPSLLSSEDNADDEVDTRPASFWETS

With COc1cc2ncnc(Nc3ccc(F)c(Cl)c3)c2cc1OCCCN1CCOCC1 the inhibition [1] was “inactive”, the inhibition [2] was “inactive” and the inhibition [3] was “Active”.
Molecule CC(NS(=O)(=O)c1cc(-c2cnn(C3CCNCC3)c2)cnc1N)c1c(Cl)ccc(F)c1Cl (configuration not stated) has an IC50 [4] of over 10 µM.
In the case of C[C@H](Sc1cc(-c2cnn(C3CCNCC3)c2)cnc1N)c1c(Cl)ccc(F)c1Cl, the IC50 [5] is reported as 0.171 µM.
In the case of CC(Sc1cc(-c2cnn(C3CCNCC3)c2)cnc1N)c1c(Cl)ccc(F)c1Cl (racemic), the IC50 [5] is reported as 0.0164 µM.
Work on C[C@@H](Oc1cc(-c2cnn(C3CCNCC3)c2)cnc1N)c1c(Cl)ccc(F)c1Cl [CRIZOTINIB] yielded an inhibition in vivo at 50 mg/kg (NIH3T3) of 82.4%, an IC50 [6] of 0.023 µM and an IC50 (HCT-116) of 14.8 µM. For the same molecule, the IC50 (SK-MEL-28) was 11 µM, the IC50 (NCI-H441) was 17.2 µM and the IC50 (MDA-MB-231) was 10.8 µM. For the same molecule, the IC50 (SNU-5) was 0.016 µM, the IC50 (NCI-H661) was 11.5 µM and the IC50 (MKN-45) was 0.013 µM. The IC50 (MCF7) was 9.58 µM and the IC50 (SK-OV-3) was 12.8 µM.
